Test results taken from ChEMBL document CHEMBL4261600 (Eur J Med Chem, 2018).

Legend:
[1] = biological target: RAF proto-oncogene serine/threonine-protein kinase (Homo sapiens) (UniProt P04049); experiment: Binding affinity to wild-type human partial length RAF1 (I330 to T640 residues) expressed in bacterial expression system assessed as remaining unbound target protein level at 1000 nM by Kinomescan method relative to control
[2] = biological target: Serine/threonine-protein kinase MARK1 (Homo sapiens) (UniProt Q9P0L2); experiment: Binding affinity to wild-type human partial length MARK1 (Q30 to T341 residues) expressed in bacterial expression system assessed as remaining unbound target protein level at 1000 nM by Kinomescan method relative to control
In short: (§1)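 KINOMEscan binding panel of 468 kinases/mutants. Inhibitor was tested at a single concentration of 1 μM. Binding is reported as percent of control, defined relative to a DMSO control.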

[3] = system: Ramos; experiment: Antiproliferative activity against human Ramos cells after 72 hrs by Celltiter-Glo assay; type: functional
In short: (§2)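 Cells seeded at 3000/well in 96-well plates, exposed to serially diluted compound for 72 h at 37 °C, 5% CO2. Viability read by CellTiter-Glo luminescence and normalized to DMSO control. GI50 derived from curve fit, mean of three independent measurements. Culture media: DMEM/10% FBS for adherent lines; IMDM for MV4-11 and MEC-1/2; RPMI 1640 for suspension lines and CHL.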

[4] = biological target: Cyclin-dependent kinase 1/cyclin B1 (Homo sapiens, UniProt P06493); experiment: Inhibition of recombinant full length His-tagged human CDK1/CyclinB expressed in baculovirus expression system
[5] = biological target: Casein kinase I isoform gamma-1 (Homo sapiens) (UniProt Q9HCP0); experiment: Binding affinity to wild-type human partial length CSNK1G1 (T15 to S353 residues) expressed in bacterial expression system assessed as remaining unbound target protein level at 1000 nM by Kinomescan method relative to control
In short: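 KINOMEscan competition binding profile across a panel of 468 kinases and mutants, with the inhibitor tested at a single concentration of 1 μM. Binding is reported as percent of control, meaning signal relative to a DMSO control.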

[6] = biological target: Ephrin type-A receptor 6 (Homo sapiens) (UniProt Q9UF33); experiment: Binding affinity to wild-type human partial length EPHA6 (Y700 to E1046 residues) expressed in bacterial expression system assessed as remaining unbound target protein level at 1000 nM by Kinomescan method relative to control
[7] = biological target: Microtubule-associated serine/threonine-protein kinase 1 (Homo sapiens) (UniProt Q9Y2H9); experiment: Binding affinity to wild-type human partial length MAST1 (S346 to V730 residues) expressed in mammalian expression system assessed as remaining unbound target protein level at 1000 nM by Kinomescan method relative to control
[8] = system: Receptor-type tyrosine-protein kinase FLT3 (Homo sapiens), P36888 [UNDEFINED MUTATION]; experiment: Binding affinity to human partial length FLT3 ITD/F691L double mutant expressed in bacterial expression system assessed as remaining unbound target protein level at 1000 nM by Kinomescan method relative to control
In short: (§3)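 KINOMEscan competition-binding profiling across the panel of 468 kinases and mutants, with inhibitor tested at 1 μM. Binding is expressed as percent of control, with DMSO as the reference control.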

[9] = biological target: Serine/threonine-protein kinase D3 (Homo sapiens) (UniProt O94806); experiment: Binding affinity to wild-type human partial length PRKD3 (S543 to E863 residues) expressed in bacterial expression system assessed as remaining unbound target protein level at 1000 nM by Kinomescan method relative to control
[10] = biological target: Serine/threonine-protein kinase NIM1 (Homo sapiens) (UniProt Q8IY84); experiment: Binding affinity to wild-type human partial length NIM1 (Q44 to N355 residues) expressed in mammalian expression system assessed as remaining unbound target protein level at 1000 nM by Kinomescan method relative to control
[11] = biological target: Calcium/calmodulin-dependent protein kinase kinase 1 (Homo sapiens) (UniProt Q8N5S9); experiment: Binding affinity to wild-type human partial length CAMKK1 (R65 to E414 residues) expressed in bacterial expression system assessed as remaining unbound target protein level at 1000 nM by Kinomescan method relative to control
[12] = biological target: Cyclin-dependent kinase 3 (Homo sapiens) (UniProt Q00526); experiment: Binding affinity to wild-type human full length CDK3 (M1 to H305 residues) expressed in bacterial expression system assessed as remaining unbound target protein level at 1000 nM by Kinomescan method relative to control
In short: (§4)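 KINOMEscan competitive binding profile at 1 μM inhibitor. Remaining target binding reported as percent of DMSO control.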

[13] = biological target: Hormonally up-regulated neu tumor-associated kinase (Homo sapiens) (UniProt P57058); experiment: Binding affinity to wild-type human partial length HUNK (A31 to K354 residues) expressed in bacterial expression system assessed as remaining unbound target protein level at 1000 nM by Kinomescan method relative to control; in short: as §1
[14] = biological target: Casein kinase I isoform gamma-3 (Homo sapiens) (UniProt Q9Y6M4); experiment: Binding affinity to wild-type human full length CSNK1G3 (M1 to K447 residues) expressed in bacterial expression system assessed as remaining unbound target protein level at 1000 nM by Kinomescan method relative to control
In short: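 Single-point competition binding screen across a panel of 468 kinases and mutants, with the inhibitor at 1 μM. Binding is read out as percent of a DMSO control, and targets below 1 percent control were classed as strong binders.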

[15] = system: Receptor-type tyrosine-protein kinase FLT3 (Homo sapiens), P36888 [R834Q]; experiment: Binding affinity to human partial length FLT3 R834Q mutant (V592 to Y969 residues) expressed in mammalian expression system assessed as remaining unbound target protein level at 1000 nM by Kinomescan method relative to control; in short: as §3
[16] = biological target: Tyrosine-protein kinase Fgr (Homo sapiens) (UniProt P09769); experiment: Binding affinity to wild-type human partial length FGR (L233 to T529 residues) expressed in bacterial expression system assessed as remaining unbound target protein level at 1000 nM by Kinomescan method relative to control
[17] = system: HL-60; experiment: Antiproliferative activity against human HL60 cells after 72 hrs by Celltiter-Glo assay; type: functional; conditions: HL-60, 72 h; in short: as §2
[18] = system: Canis familiaris; experiment: Oral bioavailability in beagle dog at 10 mg/kg by LC-MS/MS analysis; type: ADME, organism-based, Canis lupus familiaris; conditions: in vivo
[19] = biological target: Casein kinase I isoform delta (Homo sapiens) (UniProt P48730); experiment: Binding affinity to wild-type human full length CSNK1D (M1 to K409 residues) expressed in bacterial expression system assessed as remaining unbound target protein level at 1000 nM by Kinomescan method relative to control; in short: as §4
[20] = organism: Homo sapiens; experiment: Selectivity ratio of IC50 for recombinant GST-tagged inactive state of human CDK11 to IC50 for recombinant full length His-tagged human CDK9/CyclinT1
[21] = system: Hepatocyte growth factor receptor (Homo sapiens), P08581 [Y1235D]; experiment: Binding affinity to human partial length MET Y1235D mutant (D1010 to S1367 residues) expressed in bacterial expression system assessed as remaining unbound target protein level at 1000 nM by Kinomescan method relative to control; in short: as §3

Chain of Casein kinase I isoform delta (Homo sapiens) (P48730 whole entry, looked up, the tested form may be a part, canonical isoform): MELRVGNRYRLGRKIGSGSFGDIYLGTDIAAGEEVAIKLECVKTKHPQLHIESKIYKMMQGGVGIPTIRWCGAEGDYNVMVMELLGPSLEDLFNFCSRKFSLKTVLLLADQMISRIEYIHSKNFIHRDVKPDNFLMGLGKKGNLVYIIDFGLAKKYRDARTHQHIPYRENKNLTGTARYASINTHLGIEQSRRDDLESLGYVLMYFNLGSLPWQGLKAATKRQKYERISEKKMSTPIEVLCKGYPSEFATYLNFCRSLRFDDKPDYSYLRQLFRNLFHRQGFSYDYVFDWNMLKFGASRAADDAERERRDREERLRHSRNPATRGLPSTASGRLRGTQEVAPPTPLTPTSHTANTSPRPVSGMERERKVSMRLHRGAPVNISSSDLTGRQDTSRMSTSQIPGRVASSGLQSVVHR
Chain of Serine/threonine-protein kinase D3 (Homo sapiens) (O94806 whole entry, the tested form may be a part): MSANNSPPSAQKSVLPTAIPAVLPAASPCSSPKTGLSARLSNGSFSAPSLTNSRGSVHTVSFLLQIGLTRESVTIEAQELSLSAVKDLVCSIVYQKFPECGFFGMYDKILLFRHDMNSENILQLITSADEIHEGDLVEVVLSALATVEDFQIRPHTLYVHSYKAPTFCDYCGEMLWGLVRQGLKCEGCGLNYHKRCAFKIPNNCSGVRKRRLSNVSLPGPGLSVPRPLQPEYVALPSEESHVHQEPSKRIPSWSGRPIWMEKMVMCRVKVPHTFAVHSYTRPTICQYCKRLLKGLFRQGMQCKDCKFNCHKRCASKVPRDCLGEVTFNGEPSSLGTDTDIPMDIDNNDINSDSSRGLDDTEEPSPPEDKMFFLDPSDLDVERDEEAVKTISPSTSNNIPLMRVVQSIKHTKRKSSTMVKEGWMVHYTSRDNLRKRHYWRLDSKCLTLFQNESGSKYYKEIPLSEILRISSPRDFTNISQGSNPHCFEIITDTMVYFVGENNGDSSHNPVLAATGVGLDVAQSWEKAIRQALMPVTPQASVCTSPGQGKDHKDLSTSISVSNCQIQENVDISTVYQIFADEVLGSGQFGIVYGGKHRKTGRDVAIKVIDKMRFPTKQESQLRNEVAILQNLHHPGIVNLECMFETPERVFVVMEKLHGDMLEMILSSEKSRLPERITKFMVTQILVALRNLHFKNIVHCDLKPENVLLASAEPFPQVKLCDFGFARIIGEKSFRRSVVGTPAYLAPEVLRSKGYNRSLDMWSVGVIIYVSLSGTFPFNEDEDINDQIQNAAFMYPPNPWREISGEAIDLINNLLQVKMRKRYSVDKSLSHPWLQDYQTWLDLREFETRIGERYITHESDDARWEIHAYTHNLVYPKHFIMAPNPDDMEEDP
Chain of Serine/threonine-protein kinase NIM1 (Homo sapiens) (Q8IY84 whole entry, the tested form may be a part): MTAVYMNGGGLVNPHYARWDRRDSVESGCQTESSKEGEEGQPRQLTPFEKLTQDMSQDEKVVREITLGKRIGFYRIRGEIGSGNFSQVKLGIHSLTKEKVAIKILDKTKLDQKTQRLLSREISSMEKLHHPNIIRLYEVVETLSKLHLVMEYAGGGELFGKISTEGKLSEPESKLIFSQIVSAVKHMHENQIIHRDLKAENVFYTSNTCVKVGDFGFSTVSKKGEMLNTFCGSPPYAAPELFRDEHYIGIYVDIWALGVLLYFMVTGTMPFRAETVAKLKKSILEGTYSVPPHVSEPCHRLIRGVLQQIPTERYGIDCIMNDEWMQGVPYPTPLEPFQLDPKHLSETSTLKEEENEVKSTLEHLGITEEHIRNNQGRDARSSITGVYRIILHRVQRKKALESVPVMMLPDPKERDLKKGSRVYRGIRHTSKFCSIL
Chain of Casein kinase I isoform gamma-3 (Homo sapiens) (Q9Y6M4 whole entry, looked up, the tested form may be a part, canonical isoform): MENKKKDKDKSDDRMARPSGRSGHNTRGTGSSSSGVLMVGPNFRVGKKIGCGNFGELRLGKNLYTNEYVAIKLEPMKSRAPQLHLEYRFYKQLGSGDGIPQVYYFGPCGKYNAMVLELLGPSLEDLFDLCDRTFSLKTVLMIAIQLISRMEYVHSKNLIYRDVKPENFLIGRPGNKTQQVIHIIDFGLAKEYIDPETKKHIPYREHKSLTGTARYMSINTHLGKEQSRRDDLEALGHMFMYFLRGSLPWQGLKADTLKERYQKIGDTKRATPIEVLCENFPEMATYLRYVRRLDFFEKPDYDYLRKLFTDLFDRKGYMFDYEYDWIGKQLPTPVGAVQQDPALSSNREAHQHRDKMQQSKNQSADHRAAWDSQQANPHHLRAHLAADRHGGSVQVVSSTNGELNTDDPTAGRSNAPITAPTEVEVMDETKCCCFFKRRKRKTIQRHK
Chain of Microtubule-associated serine/threonine-protein kinase 1 (Homo sapiens) (Q9Y2H9 whole entry, looked up, the tested form may be a part): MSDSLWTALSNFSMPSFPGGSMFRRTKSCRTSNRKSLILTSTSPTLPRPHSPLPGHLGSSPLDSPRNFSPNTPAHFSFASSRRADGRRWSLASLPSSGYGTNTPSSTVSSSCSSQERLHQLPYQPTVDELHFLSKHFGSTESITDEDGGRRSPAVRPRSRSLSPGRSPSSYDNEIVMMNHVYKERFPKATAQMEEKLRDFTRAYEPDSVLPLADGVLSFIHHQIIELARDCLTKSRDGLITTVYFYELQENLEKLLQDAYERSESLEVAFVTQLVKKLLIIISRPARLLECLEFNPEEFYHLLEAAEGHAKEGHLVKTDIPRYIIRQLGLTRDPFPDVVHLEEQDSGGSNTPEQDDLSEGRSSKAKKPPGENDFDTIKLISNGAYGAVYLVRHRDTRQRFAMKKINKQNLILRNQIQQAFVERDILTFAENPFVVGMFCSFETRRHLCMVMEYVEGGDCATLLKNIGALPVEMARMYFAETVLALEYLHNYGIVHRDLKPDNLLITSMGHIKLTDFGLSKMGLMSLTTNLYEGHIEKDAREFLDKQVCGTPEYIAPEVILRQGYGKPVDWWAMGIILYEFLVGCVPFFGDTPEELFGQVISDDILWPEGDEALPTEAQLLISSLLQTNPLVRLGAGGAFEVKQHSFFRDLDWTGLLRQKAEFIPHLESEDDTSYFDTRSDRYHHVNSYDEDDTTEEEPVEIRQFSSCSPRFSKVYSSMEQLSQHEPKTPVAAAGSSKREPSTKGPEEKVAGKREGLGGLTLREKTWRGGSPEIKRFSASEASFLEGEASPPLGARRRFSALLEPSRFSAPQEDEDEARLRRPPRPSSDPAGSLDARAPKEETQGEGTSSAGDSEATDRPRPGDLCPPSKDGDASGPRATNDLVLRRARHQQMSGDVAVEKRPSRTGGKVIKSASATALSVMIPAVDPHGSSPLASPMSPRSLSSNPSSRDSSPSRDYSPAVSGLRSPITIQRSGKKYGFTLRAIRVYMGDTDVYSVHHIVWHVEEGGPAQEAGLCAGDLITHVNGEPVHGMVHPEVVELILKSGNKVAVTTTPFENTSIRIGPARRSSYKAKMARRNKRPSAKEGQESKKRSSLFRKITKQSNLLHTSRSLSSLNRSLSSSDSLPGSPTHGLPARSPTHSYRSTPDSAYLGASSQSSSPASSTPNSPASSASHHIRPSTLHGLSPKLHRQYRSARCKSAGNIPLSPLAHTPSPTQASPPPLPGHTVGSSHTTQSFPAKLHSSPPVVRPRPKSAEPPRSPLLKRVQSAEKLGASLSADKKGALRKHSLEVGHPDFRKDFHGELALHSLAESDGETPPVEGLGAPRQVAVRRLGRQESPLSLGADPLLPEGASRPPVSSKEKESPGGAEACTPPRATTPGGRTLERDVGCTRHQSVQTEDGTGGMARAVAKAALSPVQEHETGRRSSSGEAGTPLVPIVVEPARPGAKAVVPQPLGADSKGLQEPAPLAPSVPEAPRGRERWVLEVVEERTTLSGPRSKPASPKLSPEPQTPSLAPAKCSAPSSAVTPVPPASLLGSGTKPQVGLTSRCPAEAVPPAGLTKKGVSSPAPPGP
Chain of Casein kinase I isoform gamma-1 (Homo sapiens) (Q9HCP0 whole entry, looked up, the tested form may be a part, canonical isoform): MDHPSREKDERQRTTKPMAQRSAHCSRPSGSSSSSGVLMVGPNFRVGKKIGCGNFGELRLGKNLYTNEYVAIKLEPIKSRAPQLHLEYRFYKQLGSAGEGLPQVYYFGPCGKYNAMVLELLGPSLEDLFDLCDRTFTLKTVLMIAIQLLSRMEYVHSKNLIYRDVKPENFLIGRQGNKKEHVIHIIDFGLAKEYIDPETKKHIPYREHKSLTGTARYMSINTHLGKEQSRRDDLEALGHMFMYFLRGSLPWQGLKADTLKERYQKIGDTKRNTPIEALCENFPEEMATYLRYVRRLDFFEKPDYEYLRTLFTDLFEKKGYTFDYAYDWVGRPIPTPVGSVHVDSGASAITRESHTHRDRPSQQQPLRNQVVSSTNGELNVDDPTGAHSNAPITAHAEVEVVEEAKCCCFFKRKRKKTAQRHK
Chain of Hormonally up-regulated neu tumor-associated kinase (Homo sapiens) (P57058 whole entry, the tested form may be a part, canonical isoform): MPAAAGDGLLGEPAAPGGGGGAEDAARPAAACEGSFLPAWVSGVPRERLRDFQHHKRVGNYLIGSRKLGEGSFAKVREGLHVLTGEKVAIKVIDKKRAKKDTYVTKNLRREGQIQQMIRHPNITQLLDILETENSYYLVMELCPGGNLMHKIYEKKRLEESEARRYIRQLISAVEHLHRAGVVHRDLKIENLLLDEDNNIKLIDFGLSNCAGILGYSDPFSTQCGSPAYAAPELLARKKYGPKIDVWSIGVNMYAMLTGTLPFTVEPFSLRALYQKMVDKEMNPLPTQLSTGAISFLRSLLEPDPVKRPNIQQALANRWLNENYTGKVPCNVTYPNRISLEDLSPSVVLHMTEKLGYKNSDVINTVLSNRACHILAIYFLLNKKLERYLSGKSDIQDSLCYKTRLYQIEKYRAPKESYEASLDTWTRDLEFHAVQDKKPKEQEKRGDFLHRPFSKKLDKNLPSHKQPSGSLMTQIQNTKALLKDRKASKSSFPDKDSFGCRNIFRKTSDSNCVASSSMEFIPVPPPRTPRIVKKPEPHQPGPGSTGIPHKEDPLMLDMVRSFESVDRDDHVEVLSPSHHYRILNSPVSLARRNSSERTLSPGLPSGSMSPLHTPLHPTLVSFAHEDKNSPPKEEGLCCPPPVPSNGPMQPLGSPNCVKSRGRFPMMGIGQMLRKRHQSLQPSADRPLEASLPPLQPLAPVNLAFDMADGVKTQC

Work on `COCCN[C@H]1CC[C@H](Nc2cc(-c3csc(NCC4(C#N)CCOCC4)n3)c(Cl)cn2)CC1` yielded an Activity [1] of 100%, an Activity [2] of 91% and a GI50 [3] of 13 nM. The IC50 [4] was 1340 nM, the Activity [5] was 93% and the Activity [6] was 100%. The Activity [7] was 88%, the Activity [8] was 75% and the Activity [9] was 89%. For the same molecule, the Activity [10] was 96%, the Activity [11] was 84% and the Activity [12] was 81%. For the same molecule, the Activity [13] was 81%, the Activity [14] was 90% and the Activity [15] was 100%. It also gave an Activity [16] of 90%, a GI50 [17] of 56 nM and an F [18] of 39.15%. For the same molecule, the Activity [19] was 66%, the Ratio IC50 [20] was > 1000 and the Activity [21] was 96%.
